For one series, the system named is Staphylococcus aureus. The experiment in a line: Antibacterial activity against Staphylococcus aureus ATCC 25923 assessed as reduction in bacterial growth incubated for 18 to 20 hrs by broth microdilution assay. It counts as functional. Background: Dilution methods test growth across graded concentrations, often in twofold steps.
The subject of a further series is Escherichia coli. Briefly: Antibacterial activity against Escherichia coli ATCC 25922 assessed as reduction in bacterial growth incubated for 18 to 20 hrs by broth microdilution assay. It counts as functional.
Series [1] is described as follows: Solubility of the compound in HEPES buffer in presence of human N-terminal polyHis-tagged SerRS expressed in Escherichia coli BL21 (DE3) at 1000 uM. The format is physicochemical.
The target of series [2] is T1, Serine--tRNA ligase (Escherichia coli (strain K12), UniProt P0A8L1). The experiment in a line: Inhibition of C-terminal His10-tagged Escherichia coli B ER2560 SerRS expressed in Lemo21(DE3) using Ap4A as substrate in presence of serine by leuconostoc mesenteroides hexokinase/glucose 6-Phosphate dehydrogenase coupled UV-visible spectrophotometry. A digest of the protocol:
(§1)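 Continuous coupled spectrophotometric assay of the adenylate formation step with thrombin-cleaved, gel-filtered SerRS. Buffer is 50 mM HEPES pH 7.6 with 10 mM MgCl2, 50 mM KCl, 1 mM DTT and 10% DMSO. It also holds 10 mM glucose, 0.5 mM NADP+, yeast hexokinase and L. mesenteroides G6PDH. IC50 by non-linear regression.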

In series [3] the target is Serine--tRNA ligase (Staphylococcus aureus (strain NCTC 8325 / PS 47), UniProt P95689). Briefly: Inhibition of C-terminal His10-tagged Staphylococcus aureus seg50 SerRS expressed in Lemo21(DE3) using Ap4A as substrate in presence of serine by leuconostoc mesenteroides hexokinase/glucose 6-Phosphate dehydrogenase coupled UV-visible spectrophotometry. The essentials: as §1
Chain of Serine--tRNA ligase (Staphylococcus aureus (strain NCTC 8325 / PS 47), UniProt P95689) (P95689 whole entry): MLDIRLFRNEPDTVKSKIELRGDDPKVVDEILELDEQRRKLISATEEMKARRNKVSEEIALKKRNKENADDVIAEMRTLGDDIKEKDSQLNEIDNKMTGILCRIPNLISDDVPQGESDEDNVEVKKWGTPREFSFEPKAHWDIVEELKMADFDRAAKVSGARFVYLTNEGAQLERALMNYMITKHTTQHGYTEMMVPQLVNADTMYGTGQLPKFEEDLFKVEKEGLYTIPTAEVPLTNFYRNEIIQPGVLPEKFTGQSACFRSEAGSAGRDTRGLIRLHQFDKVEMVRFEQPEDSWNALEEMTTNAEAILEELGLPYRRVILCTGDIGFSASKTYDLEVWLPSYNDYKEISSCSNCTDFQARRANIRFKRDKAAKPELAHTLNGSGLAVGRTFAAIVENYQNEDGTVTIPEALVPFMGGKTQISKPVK

The target in series [4] is Serine--tRNA ligase (Escherichia coli (strain K12)) (UniProt P0A8L1). The experiment in a line: Binding affinity to C-terminal His10-tagged Escherichia coli B ER2560 SerRS expressed in Lemo21(DE3) SerRS assessed as binding stoichiometry at 2:1 ratio of compound to protein by isothermal titration calorimetry. A digest of the protocol:
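E. coli SerRS was purified by gel filtration and dialysed overnight at 4 °C into 20 mM Tris-HCl pH 7.5, 200 mM NaCl. Ligands were made up in the same buffer and all solutions degassed. ITC ran at 25 °C: 7 µM protein in the cell was titrated with 140 µM ligand by 2 µl then 26 × 10 µl injections (20 s each, 120 s apart). Stoichiometry N came from iterative isotherm fitting; runs were in triplicate.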

In series [5] the target is T1, Serine--tRNA ligase. Briefly: Binding affinity to C-terminal His10-tagged Escherichia coli B ER2560 SerRS expressed in Lemo21(DE3) SerRS assessed as affinity constant for first binding site by isothermal titration calorimetry. On the technique in general: In ITC the heat of successive injections is recorded.
Series [6] has as its target T1, Serine--tRNA ligase. The experiment in a line: Binding affinity to C-terminal His10-tagged Escherichia coli B ER2560 SerRS expressed in Lemo21(DE3) SerRS assessed as affinity constant for second binding site by isothermal titration calorimetry.
Series [7] concerns the target T1, Serine--tRNA ligase. The experiment in a line: Binding affinity to C-terminal His10-tagged Escherichia coli B ER2560 SerRS expressed in Lemo21(DE3) SerRS assessed as dissociation constant by isothermal titration calorimetry.
The nature of series [8]: Selectivity index, ratio of IC50 for human N-terminal polyHis-tagged SerRS expressed in Escherichia coli BL21 (DE3) to IC50 for C-terminal His10-tagged Escherichia coli B ER2560 SerRS expressed in Lemo21(DE3).
Series [9] is described as follows: Selectivity index, ratio of IC50 for human N-terminal polyHis-tagged SerRS expressed in Escherichia coli BL21 (DE3) to IC50 for C-terminal His10-tagged Staphylococcus aureus seg50 SerRS expressed in Lemo21(DE3).

SMILES strings stand for the structures. pIC50, pKd: −log10 of the molar value. Active and inactive are the calls of the source. The rule behind the calls is not given here. Bounds are passed on as bounds.

The term MIC denotes the lowest concentration found to suppress growth. One may read the pIC50 as −log10 of the IC50, conventionally taken in molar units. As a reminder, the pKd is −log10 of the Kd, conventionally taken in molar units.

T1 sequence (P0A8L1 whole entry): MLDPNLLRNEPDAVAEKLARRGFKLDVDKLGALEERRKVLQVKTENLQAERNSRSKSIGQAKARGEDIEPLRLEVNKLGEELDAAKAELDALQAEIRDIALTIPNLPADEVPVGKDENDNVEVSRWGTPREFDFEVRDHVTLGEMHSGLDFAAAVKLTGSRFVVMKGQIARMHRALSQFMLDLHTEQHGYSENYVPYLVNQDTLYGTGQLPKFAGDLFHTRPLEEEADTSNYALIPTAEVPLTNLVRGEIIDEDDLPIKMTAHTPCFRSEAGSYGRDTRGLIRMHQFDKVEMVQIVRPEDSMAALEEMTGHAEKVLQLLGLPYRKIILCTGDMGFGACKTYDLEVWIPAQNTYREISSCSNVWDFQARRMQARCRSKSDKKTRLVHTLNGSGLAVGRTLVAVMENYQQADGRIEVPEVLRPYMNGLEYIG
Chain of Serine--tRNA ligase (Escherichia coli (strain K12)) (P0A8L1 whole entry, looked up): as the sequence (P0A8L1 whole entry) above

In the case of `Nc1nc(-c2ccco2)nc2c1ncn2[C@@H]1O[C@H](COS(=O)(=O)NC(=O)[C@@H](N)CO)[C@@H](O)[C@H]1O`, the MIC in the series on Staphylococcus aureus and in the series with Escherichia coli was above 256 µg/mL each time.
With `Nc1nc(Cl)nc2c1ncn2[C@@H]1O[C@H](COS(=O)(=O)NC(=O)[C@@H](N)CO)[C@@H](O)[C@H]1O`, the MIC with Staphylococcus aureus and in the series on Escherichia coli was above 256 µg/mL each time.
With `Nc1nc(-c2ccsc2)nc2c1ncn2[C@@H]1O[C@H](COS(=O)(=O)NC(=O)[C@@H](N)CO)[C@@H](O)[C@H]1O`, the MIC in the series with Staphylococcus aureus and in the series on Escherichia coli was above 256 µg/mL throughout. In addition, the solubility entry in series [1] was “Insoluble”.
Consider `CC1(C)O[C@@H]2[C@H](O1)[C@@H](CO)O[C@H]2n1cnc2c(N)nc(I)nc21`, for which the pIC50 at Serine--tRNA ligase [2] was 3.55; at Serine--tRNA ligase [3] it was 3.64.
Consider `Nc1nc(-c2cccnc2)nc2c1ncn2[C@@H]1O[C@H](COS(=O)(=O)NC(=O)[C@@H](N)CO)[C@@H](O)[C@H]1O`, for which, in series [4], the outcome was Active. Besides, the MIC in the series with Staphylococcus aureus and with Escherichia coli was above 256 µg/mL in each case. The pKd is 6.54 on Serine--tRNA ligase [5], 5.72 on Serine--tRNA ligase [6] and 5.72 to 6.54 on Serine--tRNA ligase [7]. Moreover, the solubility result in series [1] was “Insoluble”.
As to `Nc1ncnc2c1ncn2[C@@H]1O[C@H](COS(=O)(=O)NC(=O)[C@@H](N)CO)[C@@H](O)[C@H]1O`, the result in series [4] was Active. For the same compound, the MIC in the series on Staphylococcus aureus and in the series with Escherichia coli was above 256 µg/mL throughout. For the same compound, the pKd on Serine--tRNA ligase [7] is 8.90. In addition, the Ratio IC50 in [8] and in series [9] was 10 in each case.
For the compound `Nc1nc(-c2ccccc2)nc2c1ncn2[C@@H]1O[C@H](COS(=O)(=O)NC(=O)[C@@H](N)CO)[C@@H](O)[C@H]1O`, the MIC with Staphylococcus aureus and in the series with Escherichia coli was above 256 µg/mL each time.
As for `Nc1nc(I)nc2c1ncn2[C@@H]1O[C@H](COS(=O)(=O)NC(=O)[C@@H](N)CO)[C@@H](O)[C@H]1O`, the MIC in the series with Staphylococcus aureus and with Escherichia coli was above 256 µg/mL in each case.
Regarding `C/C=C/c1nc(N)c2ncn([C@@H]3O[C@H](COS(=O)(=O)NC(=O)[C@@H](N)CO)[C@@H](O)[C@H]3O)c2n1`, the MIC in the series on Staphylococcus aureus and with Escherichia coli was above 256 µg/mL each time.
